Broadly, the logD is lipophilicity at a set pH, counting ionised and neutral species. A high value points to a more lipophilic compound. The term CLint scaled denotes the capacity of the preparation to metabolise the compound, expressed as a volume cleared per time. A high value points to faster metabolism. Broadly, the AUC(0-inf) is total exposure, with the tail of the curve extrapolated. The solubility (kinetic) is the concentration staying in solution when a stock, usually in DMSO, is diluted into the medium.

Data set [1] relates to T1, Nonstructural protein 5A (Hepatitis C virus), Q5L478 [Y93N].
T1 sequence (whole entry): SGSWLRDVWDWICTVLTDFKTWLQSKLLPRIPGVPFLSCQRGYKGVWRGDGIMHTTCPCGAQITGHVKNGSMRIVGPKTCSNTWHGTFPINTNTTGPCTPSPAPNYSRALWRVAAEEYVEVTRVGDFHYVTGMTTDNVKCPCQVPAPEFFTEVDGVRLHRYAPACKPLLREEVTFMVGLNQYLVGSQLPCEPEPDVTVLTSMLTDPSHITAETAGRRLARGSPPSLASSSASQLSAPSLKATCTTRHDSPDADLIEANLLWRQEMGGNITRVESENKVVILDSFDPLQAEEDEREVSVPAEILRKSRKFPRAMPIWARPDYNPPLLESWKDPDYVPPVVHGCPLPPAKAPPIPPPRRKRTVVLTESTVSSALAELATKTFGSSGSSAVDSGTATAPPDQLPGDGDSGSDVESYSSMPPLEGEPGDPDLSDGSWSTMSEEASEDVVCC
Briefly: Inhibition of NS5A Y93N mutant in HuH7 cell infected HCV genotype 1b Con1 assessed as decrease in viral replication after 4 days by luciferase reporter gene assay relative to wild type protein. The conditions noted are these: Hepatitis C virus (isolate Con1). In short, it runs like this: (§1)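 Stable subgenomic luciferase replicons in Huh-7 cells: genotype 1b-Con1 carrying NS5A Y93H or Y93N, tested alongside the wild-type replicon. Cells are incubated 4 days with compound in DMEM with 5% FBS. Luciferase read-out, EC50 from a 4-parameter logistic fit, expressed as fold change versus wild type.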
On the technique in general: In a reporter assay the amount or activity of a reporter protein is the signal.

The test system of data set [2] is T2, Nonstructural protein 5A (Hepatitis C virus), Q5L478 [Y93H].
T2 sequence (whole entry): T1 sequence (whole entry) with N93H
The experiment in a line: Inhibition of NS5A Y93H mutant in HuH7 cell infected HCV genotype 1a H77 assessed as decrease in viral replication after 4 days by luciferase reporter gene assay relative to wild type protein. The following applies: Hepatitis C virus (isolate H77). An outline of the steps: (§2)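 Stable subgenomic luciferase replicons in Huh-7 cells: genotype 1a-H77 carrying NS5A substitutions M28T, Q30E, Q30R, Y93C, Y93H or Y93N, tested alongside the wild-type replicon. Cells are incubated 4 days with compound in DMEM with 5% FBS. Luciferase read-out, EC50 by 4-parameter logistic fit, and fold change versus wild type.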

For data set [3], the target named is T3, Nonstructural protein 5A (Hepatitis C virus) (UniProt Q5L478).
T3 sequence (whole entry): T1 sequence (whole entry) with N93Y
Briefly: Inhibition of NS5A Q30R mutant in HuH7 cell infected HCV genotype 1a H77 assessed as decrease in viral replication after 4 days by luciferase reporter gene assay relative to wild type protein. The following applies: Hepatitis C virus (isolate H77). In short, it runs like this:
as §2

Data set [4] relates to T1, Nonstructural protein 5A (Hepatitis C virus), Q5L478 [Y93N]. The experiment in a line: Inhibition of NS5A Y93N mutant in HuH7 cell infected HCV genotype 1a H77 assessed as decrease in viral replication after 4 days by luciferase reporter gene assay relative to wild type protein. The conditions noted are these: Hepatitis C virus (isolate H77). In short, it runs like this:
as §2

In data set [5] the test system is T4, Nonstructural protein 5A (Hepatitis C virus), Q5L478 [Y93C].
T4 sequence (whole entry): T1 sequence (whole entry) with N93C
The experiment in a line: Inhibition of NS5A Y93C mutant in HuH7 cell infected HCV genotype 1a H77 assessed as decrease in viral replication after 4 days by luciferase reporter gene assay relative to wild type protein. The following applies: Hepatitis C virus (isolate H77). An outline of the steps: as §2

Data set [6] addresses T3, Nonstructural protein 5A (Hepatitis C virus). The experiment in a line: Inhibition of NS5A Q30E mutant in HuH7 cell infected HCV genotype 1a H77 assessed as decrease in viral replication after 4 days by luciferase reporter gene assay relative to wild type protein. The following applies: Hepatitis C virus (isolate H77). In short, it runs like this:
as §2

For data set [7] the target is unchanged. Briefly: Inhibition of NS5A M28T mutant in HuH7 cell infected HCV genotype 1a H77 assessed as decrease in viral replication after 4 days by luciferase reporter gene assay relative to wild type protein. The conditions noted are these: Hepatitis C virus (isolate H77). An outline of the steps: as §2
Data set [8] has as its system T2, Nonstructural protein 5A (Hepatitis C virus), Q5L478 [Y93H]. The experiment in a line: Inhibition of NS5A Y93H mutant in HuH7 cell infected HCV genotype 1b Con1 assessed as decrease in viral replication after 4 days by luciferase reporter gene assay relative to wild type protein. The conditions noted are these: Hepatitis C virus (isolate Con1). In short, it runs like this: as §1

The nature of data set [9]: Lipophilicity, log D of the compound by HPLC method. The format is physicochemical.
Data set [10] in a line: Intrinsic clearance in rat microsomes. It is filed as ADME, Microsome.
Data set [11] is described as follows: AUC (0 to infinity) in mouse at 3 mg/kg, po by LC-MS method. It is filed as ADME, organism-based. On the set-up: dose 3 mg/kg, route oral, time infinity. The conditions noted are these: in vivo. In short, it runs like this:
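Single dose, 3 mg/kg, in mouse or rat. IV vehicle: DMSO:Tween 80:PEG-400:D5W 2:5:20:73 (v/v). PO vehicle: Phosol 53 MCT:PEG-400:Poloxamer 124:Cremophor RH40 40:20:20:20 (w/w). Acetonitrile protein precipitation, then LC-MS/MS in negative-ion MRM against an internal standard; LOQ ~20 ng/mL.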

Data set [12] is described as follows: Solubility of the compound by CLND method. The format is physicochemical.
The nature of data set [13]: Intrinsic clearance in human microsomes. It is filed as ADME, Microsome.

Substitutions are numbered along the chain they refer to. Converted amounts (≈) assume the structure as drawn.

With `COC(=O)N[C@H](C(=O)N1CCC[C@H]1c1nc2cc(F)c([C@H]3CC[C@H](c4cc5[nH]c([C@@H]6CCCN6C(=O)[C@@H](NC(=O)OC)C(C)C)nc5cc4F)N3c3cc(F)c(N4CCC(c5ccccc5)CC4)c(F)c3)cc2[nH]1)C(C)C`, the fold change (FC) in [1] stood at 1; in data set [2], 49; in data set [3], 2; in data set [4] it was 50; in data set [5], 6; in data set [6], 12. For the same compound, the fold change (FC) in data set [7] and in data set [8] was 1 in each case.

For `COC(=O)N[C@H](C(=O)N1CCC[C@H]1c1nc2ccc([C@H]3CC[C@H](c4ccc5nc([C@@H]6CCCN6C(=O)[C@@H](NC(=O)OC)C(C)C)[nH]c5c4)N3c3cc(F)c(N4CCC(c5ccc(F)cc5)CC4)c(F)c3)cc2[nH]1)C(C)C`, the fold change (FC) amounted to 20 in data set [2]; 3 in data set [3]; 25 in data set [4]; 3 in data set [5]; 20 in [6]; 2 in data set [7]. For the same compound, in [8], the fold change (FC) worked out at 2.

As to `COC(=O)N[C@H](C(=O)N1CCC[C@H]1c1nc2ccc([C@H]3CC[C@H](c4ccc5nc([C@@H]6CCCN6C(=O)[C@@H](NC(=O)OC)C(C)C)[nH]c5c4)N3c3ccc(Cl)cc3)cc2[nH]1)C(C)C`, the fold change (FC) worked out at 670 in data set [2]; 44 in data set [3]; 1160 in data set [4]; 22 in [5]; 83 in data set [6]; 28 in [7]. Further, in data set [8], the fold change (FC) worked out at 1.

On to `COC(=O)N[C@H](C(=O)N1CCC[C@H]1c1nc2ccc([C@H]3CC[C@H](c4ccc5nc([C@@H]6CCCN6C(=O)[C@@H](NC(=O)OC)C(C)C)[nH]c5c4)N3c3ccc(-c4ccccc4)cc3)cc2[nH]1)C(C)C`, for which the fold change (FC) in data set [1] stood at 1; in data set [2] it was 329; in data set [3], 10; in data set [4] it was 827; in [5], 24; in data set [6] it was 47. Besides, the fold change (FC) in data set [8] is 1.

For the compound `COC(=O)N[C@H](C(=O)N1CCC[C@H]1c1nc2cc([C@H]3CC[C@H](c4ccc5[nH]c([C@@H]6CCCN6C(=O)[C@@H](NC(=O)OC)C(C)C)nc5c4)N3c3cc(F)c(N4CCC(c5ccc(F)cc5)CC4)c(F)c3)ccc2[nH]1)C(C)C`, the logD in data set [9] amounted to 5.8. Besides, the CLint scaled in data set [10] was 53.3 mL/min/kg; in [13], below 25 mL/min/kg. This compound showed an area under the curve AUC(0-inf) in data set [11] of 4590 ng·h/mL. In [12], the kinetic solubility stood at 0.9 µM (≈ 0.941 µg/mL).

Consider `COC(=O)N[C@H](C(=O)N1CCC[C@H]1c1nc2cc([C@H]3CC[C@H](c4ccc5[nH]c([C@@H]6CCCN6C(=O)[C@@H](NC(=O)OC)C(C)C)nc5c4)N3c3cc(F)c(N4CCCCC4)c(F)c3)ccc2[nH]1)C(C)C`, for which the fold change (FC) in [2] came out at 241; in data set [3] it was 13; in data set [4], 510; in data set [5], 9; in data set [6] it was 134; in data set [7], 5. For the same compound, in data set [8], the fold change (FC) came out at 1. Besides, the CLint scaled in [10] is 187 mL/min/kg; in [13] it was 175 mL/min/kg. In data set [11], this compound had an AUC(0-inf) of 1790 ng·h/mL. The compound further registered a kinetic solubility in data set [12] of 0.7 µM (≈ 0.666 µg/mL).

As to `COC(=O)N[C@H](C(=O)N1CCC[C@H]1c1nc2cc([C@H]3CC[C@H](c4ccc5[nH]c([C@@H]6CCCN6C(=O)[C@@H](NC(=O)OC)C(C)C)nc5c4)N3c3cc(F)c(N4CCC(c5ccccc5)CC4)c(F)c3)ccc2[nH]1)C(C)C`, the CLint scaled is 53.3 mL/min/kg in data set [10] and below 25 mL/min/kg in data set [13]. For the same compound, the AUC(0-inf) in data set [11] worked out at 6830 ng·h/mL. Also, the kinetic solubility in data set [12] turned out to be 1.1 µM (≈ 1.13 µg/mL).

`COC(=O)N[C@H](C(=O)N1CCC[C@H]1c1nc2cc(F)c([C@H]3CC[C@H](c4cc5[nH]c([C@@H]6CCCN6C(=O)[C@@H](NC(=O)OC)C6CCOCC6)nc5cc4F)N3c3cc(F)c(N4CCC(c5ccc(F)cc5)CC4)c(F)c3)cc2[nH]1)C1CCOCC1`: the fold change (FC) in data set [2] is 2; in data set [4] it was 2; in data set [6], 1.

Turning to `COC(=O)N[C@H](C(=O)N1CCC[C@H]1c1nc2ccc([C@H]3CC[C@H](c4ccc5nc([C@@H]6CCCN6C(=O)[C@@H](NC(=O)OC)C(C)C)[nH]c5c4)N3c3ccc(C4CCCCC4)cc3)cc2[nH]1)C(C)C`, the fold change (FC) was above 577 in data set [2]; above 30 in data set [3]; above 30 in data set [5]; above 90 in data set [6]; above 17 in data set [7]; 1 in [8].

Turning to `COC(=O)N[C@H](C(=O)N1CCC[C@H]1c1nc2cc(F)c([C@H]3CC[C@H](c4cc5[nH]c([C@@H]6CCCN6C(=O)[C@@H](NC(=O)OC)C6CCOCC6)nc5cc4F)N3c3cc(F)c(N4CCC(c5ccccc5)CC4)c(F)c3)cc2[nH]1)C1CCOCC1`, the fold change (FC) was determined as 3 in [2], 2 in [4] and 1 in [6].

In data set [9], `COC(=O)N[C@H](C(=O)N1CCC[C@H]1c1nc2ccc([C@H]3CC[C@H](c4ccc5nc([C@@H]6CCCN6C(=O)[C@@H](NC(=O)OC)C(C)C)[nH]c5c4)N3c3ccc(N4CCC(c5ccccc5)CC4)cc3)cc2[nH]1)C(C)C` registered a logD of 5.4. Also, the CLint scaled in data set [10] was 46.7 mL/min/kg; in data set [13], below 25 mL/min/kg. This compound registered a kinetic solubility in [12] of 0.82 µM (≈ 0.813 µg/mL).

Source of the values: ChEMBL document CHEMBL4177761, “Highlights of the Structure-Activity Relationships of Benzimidazole Linked Pyrrolidines Leading to the Discovery of the Hepatitis C Virus NS5A Inhibitor Pibrentasvir (ABT-530)” (J Med Chem, 2018).
